{
  "source": "paper PMC11808297",
  "about": "(RSC Advances, 2025)",
  "key": {"HEPG2": {"tested_on": "HEPG2", "test": "Anti-proliferation assay", "assay_type": "cell-based", "details": "Homo sapiens, HepG2, 48 h, read-out: IC50 against proliferation, HEPG2", "outline": "(§1)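 Cells thawed, grown in RPMI 1640 + 10% FBS at 37 °C, 5% CO2; used in log phase. Seeded 10 000–12000 cells/well, after 4 h test compound added at working concentrations 0.16/0.8/4/20/100 μmol L−1 in complete medium. MTT (5 mg mL−1) added for 4 h, formazan dissolved in DMSO, absorbance at 570 nm.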"}, "PLC/PRF/5": {"tested_on": "PLC/PRF/5", "test": "Anti-proliferation assay", "assay_type": "cell-based", "details": "Homo sapiens, PLC-PRF-5, 48 h, read-out: IC50 against proliferation, PLC/PRF/5", "outline": "as §1"}, "MDA-MB-231": {"tested_on": "MDA-MB-231", "test": "Anti-proliferation assay", "assay_type": "cell-based", "details": "Homo sapiens, MDA-MB-231, 48 h, read-out: IC50 against proliferation, MDA-MB-231", "outline": "as §1"}, "HuH7": {"tested_on": "HuH7", "test": "Anti-proliferation assay", "assay_type": "cell-based", "details": "Homo sapiens, Huh-7, 48 h, read-out: IC50 against proliferation, HuH7", "outline": "as §1"}, "K562": {"tested_on": "K562", "test": "Anti-proliferation assay", "assay_type": "cell-based", "details": "Homo sapiens, K562, 48 h, read-out: IC50 against proliferation, K562", "outline": "as §1"}, "HEL": {"tested_on": "HEL", "test": "Anti-proliferation assay", "assay_type": "cell-based", "details": "Homo sapiens, 48 h, read-out: IC50 against proliferation, HEL", "outline": "as §1"}, "rat thoracic aorta ring": {"tested_on": "rat thoracic aorta ring", "test": "Rat aortic ring assay", "details": "5 μM, 9 days", "outline": "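Thoracic aortas from 8–10 week-old male SD rats, cleaned of fibroadipose tissue, cut into 1 mm rings, embedded between Matrigel layers. Test compound in M199 added; cultured at 37 °C, 5% CO2 for 9 days with medium plus compound renewed every three days. Micro-vessels imaged by inverted microscope at 100×.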"}, "[1]": {"tested_on": "human umbilical vein endothelial cells (HUVECs)", "test": "HUVEC tubular structure formation assay", "assay_type": "cell-based", "details": "5 μM, 4 h on Matrigel"}, "[2]": {"test": "Metabolic stability in mouse liver microsomes", "assay_type": "in vitro ADME", "details": "for CLint(liver): NADPH; for Remaining (NCF = 60 min): no co-factor", "outline": "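CD-1 mouse liver microsomes in 100 mM potassium phosphate buffer, preincubated 10 min at 37 °C with NADPH (1 mM final) or without co-factor. Test compound spiked to 1 μM final; testosterone positive control. Sampled at 5, 15, 30, 45, 60 min, quenched in cold acetonitrile with tolbutamide/labetalol IS, LC-MS/MS. T1/2 and CLint from first-order kinetics.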"}, "[3]": {"test": "Stability in simulated gastric fluid", "assay_type": "in vitro ADME", "details": "2 μM, 37 °C, pH 1.20, up to 24 h", "outline": "(§2)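 Test compound at 2 μM final in simulated gastric fluid (NaCl, pepsin, HCl; pH 1.20) or simulated intestinal fluid (KH2PO4, pancreatin; pH 6.8), shaken at 37 °C, 600 rpm. At 0, 1, 2, 6, 24 h quenched with cold acetonitrile containing tolbutamide/labetalol IS, centrifuged 4 °C; remaining compound by LC/MS/MS peak area ratio analyte/IS, C18 column.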"}, "[4]": {"test": "In vivo PK study in Sprague Dawley rats", "details": "male, rat, plasma", "outline": "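Male SD rats, 180–220 g, acclimatised one week, fasted 12 h. Single dose i.v. infusion (jugular vein cannula sampling) or oral; blood taken predose and to 24 h (i.v. from 0.083 h, oral from 0.25 h). Plasma by centrifugation, stored −20 °C, LC-MS/MS quantitation.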"}, "APN from porcine kidney": {"molecular_target": "T1, APN from porcine kidney (Sus scrofa, UniProt P15145)", "T1 sequence (P15145 1-963)": "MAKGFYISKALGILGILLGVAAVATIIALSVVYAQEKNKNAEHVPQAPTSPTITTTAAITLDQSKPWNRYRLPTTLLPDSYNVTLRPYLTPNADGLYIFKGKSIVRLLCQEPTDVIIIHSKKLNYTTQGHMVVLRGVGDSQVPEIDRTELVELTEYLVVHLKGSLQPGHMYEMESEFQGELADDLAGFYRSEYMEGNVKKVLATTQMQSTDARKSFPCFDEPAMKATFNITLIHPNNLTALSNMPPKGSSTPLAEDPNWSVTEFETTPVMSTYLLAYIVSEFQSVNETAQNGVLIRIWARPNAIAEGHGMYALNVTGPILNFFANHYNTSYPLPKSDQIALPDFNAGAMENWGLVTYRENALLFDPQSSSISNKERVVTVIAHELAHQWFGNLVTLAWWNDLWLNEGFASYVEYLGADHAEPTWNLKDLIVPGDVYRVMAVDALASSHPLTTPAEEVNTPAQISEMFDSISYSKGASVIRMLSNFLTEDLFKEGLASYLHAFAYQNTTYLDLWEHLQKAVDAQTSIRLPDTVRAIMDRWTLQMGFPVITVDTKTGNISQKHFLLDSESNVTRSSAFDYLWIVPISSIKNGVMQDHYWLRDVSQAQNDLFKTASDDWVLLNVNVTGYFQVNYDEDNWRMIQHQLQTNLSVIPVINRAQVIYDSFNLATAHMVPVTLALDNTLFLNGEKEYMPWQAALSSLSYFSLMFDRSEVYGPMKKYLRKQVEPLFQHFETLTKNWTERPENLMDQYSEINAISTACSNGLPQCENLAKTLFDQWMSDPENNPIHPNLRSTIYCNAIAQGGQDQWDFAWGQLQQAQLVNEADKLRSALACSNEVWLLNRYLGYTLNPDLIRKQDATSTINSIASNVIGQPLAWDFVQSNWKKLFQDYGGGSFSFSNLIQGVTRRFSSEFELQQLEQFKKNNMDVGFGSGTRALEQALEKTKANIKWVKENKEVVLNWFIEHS", "test": "APN inhibition assay", "assay_type": "biochemical"}, "[5]": {"test": "Stability in simulated intestinal fluid", "assay_type": "in vitro ADME", "details": "2 μM, 37 °C, pH 6.8, up to 24 h", "outline": "as §2"}, "[6]": {"details": "mouse liver microsomes, 1 μM, 60 min"}},
  "data": [
    {"smiles": "CC(C)C[C@H](NC(=O)[C@@H](O)[C@H](N)Cc1ccccc1)C(=O)O", "note": "[Bestatin, reference compound]", "values": [
      {"measurement": "IC50", "setting": "HEPG2", "result": "> 100", "unit": "µM"},
      {"measurement": "IC50", "setting": "PLC/PRF/5", "result": "> 100", "unit": "µM"},
      {"measurement": "IC50", "setting": "MDA-MB-231", "result": "> 100", "unit": "µM"},
      {"measurement": "IC50", "setting": "HuH7", "result": "> 100", "unit": "µM"},
      {"measurement": "IC50", "setting": "K562", "result": "> 100", "unit": "µM"},
      {"measurement": "IC50", "setting": "HEL", "result": "> 100", "unit": "µM"}
    ]},
    {"smiles": "CC(C)C[C@H](NC(=O)NCc1cn(-c2ccccc2C(=O)OCn2cc(F)c(=O)[nH]c2=O)nn1)C(=O)NO", "note": "[Compound 3, (5-fluoro-2,4-dioxo-3,4-dihydropyrimidin-1(2H)-yl)methyl (S)-2-(4-((3-(1-(hydroxyamino)-4-methyl-1-oxopentan-2-yl)ureido)methyl)-1H-1,2,3-triazol-1-yl)benzoate]", "values": [
      {"measurement": "IC50", "setting": "HEPG2", "result": "> 100", "unit": "µM"},
      {"measurement": "IC50", "setting": "PLC/PRF/5", "result": "> 100", "unit": "µM"},
      {"measurement": "Effect on micro-vessel growth of rat aortic ring", "setting": "rat thoracic aorta ring", "result": "could prevent the micro-vessel growth"},
      {"measurement": "Effect on HUVEC capillary tube formation", "setting": "[1]", "result": "could inhibit the capillary tube formation"},
      {"measurement": "half-life at 1 μM", "setting": "[2]; CD-1, mouse, liver microsomes", "result": 94.9, "unit": "min"},
      {"measurement": "microsomal CLint at 1 μM", "setting": "[2]; CD-1, mouse, liver microsomes", "result": 14.6, "unit": "µL/min/mg"},
      {"measurement": "CLint(liver)", "setting": "[2]; mouse liver microsomes, 1 μM", "result": 57.8, "unit": "mL/min/kg"},
      {"measurement": "Remaining (NCF = 60 min)", "setting": "[2]; [6]", "result": 80.1, "unit": "%"},
      {"measurement": "Remaining (T = 60 min)", "setting": "[2]; mouse liver microsomes, 1 μM, with NADPH, 60 min", "result": 69.4, "unit": "%"},
      {"measurement": "Stability in simulated gastric fluid", "setting": "[3]", "result": "very stable"},
      {"measurement": "IC50", "setting": "MDA-MB-231", "result": "> 100", "unit": "µM"},
      {"measurement": "IC50", "setting": "HuH7", "result": "> 100", "unit": "µM"},
      {"measurement": "Tmax", "setting": "[4]; iv, 10 mg/kg", "result": 5, "unit": "min"},
      {"measurement": "clearance", "setting": "[4]; iv, 10 mg/kg", "result": 12.3, "unit": "mL/min/kg"},
      {"measurement": "half-life", "setting": "[4]; iv, 10 mg/kg", "result": "52 ± 23.2", "unit": "min"},
      {"measurement": "AUC(0-inf)", "setting": "[4]; po, 50 mg/kg", "result": "510 ± 99.3", "unit": "ng·h/mL"},
      {"measurement": "AUC(0-t)", "setting": "[4]; po, 50 mg/kg", "result": "484 ± 119", "unit": "ng·h/mL"},
      {"measurement": "Cmax", "setting": "[4]; po, 50 mg/kg", "result": "337 ± 158", "unit": "ng/mL"},
      {"measurement": "Tmax", "setting": "[4]; po, 50 mg/kg", "result": "25 ± 8.64", "unit": "min"},
      {"measurement": "half-life", "setting": "[4]; po, 50 mg/kg", "result": "266 ± 246", "unit": "min"},
      {"measurement": "IC50", "setting": "APN from porcine kidney", "result": "0.5 ± 0.29", "unit": "µM"},
      {"measurement": "APN inhibitory activity, fold more potent than bestatin", "setting": "APN from porcine kidney; vs positive control bestatin", "result": "over 8 fold"},
      {"measurement": "Stability in simulated intestinal fluid", "setting": "[5]", "result": "slowly cleaved"},
      {"measurement": "IC50", "setting": "K562", "result": "25.6 ± 12.3", "unit": "µM"},
      {"measurement": "IC50", "setting": "HEL", "result": "47.2 ± 19.3", "unit": "µM"}
    ]},
    {"smiles": "C[C@]12CC[C@H]3[C@@H](CCC4=CC(=O)CC[C@@]43C)[C@@H]1CC[C@@H]2O", "note": "[Testosterone, reference compound]", "values": [
      {"measurement": "CLint(liver)", "setting": "[2]; mouse liver microsomes, 1 μM", "result": 998.5, "unit": "mL/min/kg"},
      {"measurement": "Remaining (NCF = 60 min)", "setting": "[2]; [6]", "result": 91.0, "unit": "%"}
    ]}
  ]
}
